Assay results published in ChEMBL document CHEMBL1124331, “Mitomycin C analogues with a substituted hydrazine at position 7. Synthesis, spectral properties, and biological activity” (1989).

Tests used:
[1] = test system: P388; experiment: Minimum effective dose observed for the substrate; format: functional; settings: Mus musculus, read-out: MED
Outline: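 Same ip P388 leukemia model with ip dosing; minimum effective dose taken as lowest mg/kg per dose giving %T/C ≥ 125, with concurrent mitomycin C values.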

[2] = test system: P388; experiment: Compound (6.4 mg/kg) was tested in vivo against P388 lymphocytic leukemia screen for Median survival time; format: functional, Mus musculus
Outline: (§1)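 Murine P388 lymphocytic leukemia, tumour implanted ip and drug also given ip; testing at Bristol-Myers. Median survival time recorded at the optimal dose (mg/kg per dose) beside concurrently run mitomycin C control; %T/C = treated median survival/control median survival × 100.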

[3] = test system: P388; experiment: Compound (25.6 mg/kg) was tested in vivo against P388 lymphocytic leukemia screen for Median survival time; format: functional, Mus musculus; outline: as §1
[4] = test system: P388; experiment: Compound (51.2 mg/kg) was tested in vivo against P388 lymphocytic leukemia screen for Median survival time; format: functional, Mus musculus; outline: as §1

SMILES | minimal effective dose [1] [mg/kg] | T/C [2] [%] | T/C [3] [%] | T/C [4] [%]
CO[C@@]12[C@H](COC(N)=O)c3c(O)c(/N=N/C(=O)c4cccs4)c(C)c(O)c3N1C[C@@H]1N[C@@H]12 | 0.8 | 140 |  | 
CO[C@@]12[C@H](COC(N)=O)c3c(O)c(/N=N/C(=O)c4cccnc4)c(C)c(O)c3N1C[C@@H]1N[C@@H]12 | 12.8 |  | 150 | 
CO[C@@]12[C@H](COC(N)=O)c3c(O)c(/N=N/C(=O)OC(C)(C)C)c(C)c(O)c3N1C[C@@H]1N[C@@H]12 | 0.8 |  | 160 | 
CCOC(=O)/N=N/c1c(C)c(O)c2c(c1O)[C@@H](COC(N)=O)[C@@]1(OC)[C@H]3N[C@H]3CN21 | 0.8 |  | 180 | 
CO[C@@]12[C@H](COC(N)=O)c3c(O)c(/N=N/C(=O)OCC4c5ccccc5-c5ccccc54)c(C)c(O)c3N1C[C@@H]1N[C@@H]12 | 0.8 |  | 195 | 
CO[C@@]12[C@H](COC(N)=O)c3c(O)c(/N=N/C(=O)c4ccccc4)c(C)c(O)c3N1C[C@@H]1N[C@@H]12 | 0.8 |  | 150 | 
CO[C@@]12[C@H](COC(N)=O)c3c(O)c(/N=N/C(=O)OCc4ccccc4)c(C)c(O)c3N1C[C@@H]1N[C@@H]12 | 1.6 | 185 |  | 
CO[C@@]12[C@H](COC(N)=O)c3c(O)c(/N=N/C(C)=O)c(C)c(O)c3N1C[C@@H]1N[C@@H]12 | 1.6 |  |  | 190
